Laboratory results: ChEMBL document CHEMBL2390899, “Synthesis of new 18F-radiolabeled silicon-based nitroimidazole compounds” (Bioorg Med Chem, 2013)
Blank lines part the entries; values can stand above or below the compound they belong to.

Tests used:
[1] = Half life of the compound; format: physicochemical
[2] = Lipophilicity, log D of the compound at pH 4; format: physicochemical; settings: buffer
[3] = Half life human plasma by radio-HPLC and radio-TLC analysis; format: ADME, cell-free
Method in brief: (§1)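 The 18F-labelled compound was incubated in human plasma at 37 °C and monitored by radio-HPLC and radio-TLC for at least 120 min. The intact fraction and the half-life were obtained from this time course.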

[4] = Half life of the compound in saline at pH 5.5 by radio-HPLC and radio-TLC analysis; format: physicochemical
Method in brief: (§2)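 Aqueous saline (pH 5.5) samples of the 18F compound were analysed by radio-HPLC and radio-TLC at 5, 15, 30, 60 and 120 min to follow hydrolysis of the Si–F bond. Hydrolysis was followed up to 180 min. Half-life was taken from the decay of intact tracer.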

[5] = Lipophilicity, log D of the compound at pH 7.4; format: physicochemical; settings: buffer
[6] = species on record: Rattus norvegicus; assay: Biodistribution in Wistar rat bladder at 10 MBq after 90 mins by PET analysis; format: ADME, organism-based, Urinary bladder/Urine; settings: in vivo, 1.5 h
[7] = test system: Muscle tissue; assay: Biodistribution in Wistar rat muscle at 10 MBq after 90 mins by PET analysis; format: ADME, organism-based; settings: in vivo, 1.5 h
[8] = test system: Heart; assay: Biodistribution in Wistar rat heart at 10 MBq after 90 mins by PET analysis; format: ADME, organism-based; settings: in vivo, 1.5 h
[9] = test system: Liver; assay: Biodistribution in Wistar rat liver at 10 MBq after 90 mins by PET analysis; format: ADME, organism-based; settings: in vivo, 1.5 h
[10] = test system: Intestine; assay: Biodistribution in Wistar rat intestine at 10 MBq after 90 mins by PET analysis; format: ADME, organism-based; settings: in vivo, 1.5 h
[11] = species on record: Rattus norvegicus; assay: Biodistribution in Wistar rat femur bone at 10 MBq after 90 mins by PET analysis; format: ADME, organism-based, Bone element; settings: in vivo, 1.5 h
[12] = Drug degradation in water at pH 7.4 by radio-HPLC and radio-TLC analysis; format: physicochemical; settings: read-out: Drug degradation
Method in brief: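 Decomposition of the 18F compound in water at pH 7.4 was followed by radio-HPLC and radio-TLC, read after 120 min.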

[13] = Metabolic stability in human plasma assessed as compound remaining after 2 hrs by radio-HPLC and radio-TLC analysis; format: ADME, cell-free; settings: read-out: Stability; method in brief: as §1
[14] = Chemical stability of the compound in saline after 2 hrs at pH 5.5 by radio-HPLC and radio-TLC analysis; format: physicochemical; settings: read-out: Stability; method in brief: as §2
[15] = Chemical stability of the compound in saline after 180 mins at pH 5.5 by radio-HPLC and radio-TLC analysis; format: physicochemical; settings: buffer, pH 5.5, 3 h; method in brief: as §2
[16] = Octanol-water partition coefficient, log P of the compound; format: physicochemical
Method in brief: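 LogP was calculated as clogP with ChemDraw 11.0.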

Structure (SMILES): O=[N+]([O-])c1nccn1CCC[Si]([18F])(c1cccc2ccccc12)c1cccc2ccccc12
half-life [1]: 2.17 h

Structure (SMILES): CC(C)(C)[Si]([18F])(c1cccc(C(=O)NCCn2ccnc2[N+](=O)[O-])c1)C(C)(C)C
logD [5]: 2.12
SUV [6]: 9.5%
SUV [7]: 0.3%
SUV [8]: 0.5%
SUV [9]: 7.3%
SUV [10]: 6.5%
SUV [11]: 2.8%
degraded [12]: < 10%
remaining at 2 h [13]: 85%
remaining at 2 h [14]: 100%
Stability [15]: Stable

Structure (SMILES): O=C(Cn1ccnc1[N+](=O)[O-])NCC(F)(F)C(F)(F)F
P [16]: 5.7

Next, values leading:

logD [2]: 0.12
half-life [3]: < 5 min
half-life [4]: 1 h
Structure (SMILES): O=C(Cn1ccnc1[N+](=O)[O-])NCCC[Si]([18F])(c1cccc2ccccc12)c1cccc2ccccc12

half-life [3]: < 5 min
half-life [4]: 1 h
Structure (SMILES): O=[N+]([O-])c1nccn1CCOCCOCc1cn(CCC[Si]([18F])(c2cccc3ccccc23)c2cccc3ccccc23)nn1
